Data from the EternaBench riboswitch data.

System: MS2 coat protein
Assay: apparent Kd, MS2 coat protein; higher = weaker binding; RNA-MaP array; FMN 200 µM where present
How it was run: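 The apparent Kd is the median of filtered binding-curve fits, one per cluster, to green signal normalised to red-channel RNA signal and control-cluster median Fmax. The clusters were on Illumina sequencing chips, and stalled E. coli RNA polymerase had transcribed the designs on them. Titration used SNAP-549-labelled MS2 coat protein from 0.7 or 1.5 nM, doubling to 3 µM, without and then with constant ligand, in 100 mM Tris-HCl pH 7.5, 80 mM KCl, 4 mM MgCl2, BSA, DTT, yeast tRNA and Tween-20.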

[1] = designed as: OFF switch for flavin mononucleotide, no ligand
[2] = ligand present: flavin mononucleotide, designed as: OFF switch for flavin mononucleotide
[3] = designed as: ON switch for flavin mononucleotide, no ligand
[4] = ligand present: flavin mononucleotide, designed as: ON switch for flavin mononucleotide

Row | Sequence | apparent Kd [1] | apparent Kd [2] | apparent Kd [3] | apparent Kd [4]
1 | AAAUCGUCAGGAUAUGCUAGUAAAUGUUACAUUUCUUCAUAGCAGAAGGGACAUGAGGAUCACCCAUGUAAGUC | 33.7 nM | 45.6 nM | – | –
2 | AGAUCGAUUGUGAGGAUAUUGACCGGACGACCCAUCGAGAAGGCACAUGAGGAUCACCCAUGUGAGUCGGUUUA | 14.9 nM | 18.2 nM | – | –
3 | UACAGACAUGAGGAUCACCCAUGUAAGGAUAUCGGUACUAAUGGUAUAAUCUACUUAGCGAGAAGGUACAGUGU | 33.9 nM | 30.5 nM | – | –
4 | AGCGAGGCAGGAUAUACAUGAGGAUCACCCAUGUGCUUGCAUGGCGUGGAAUGUCGAGGUAGAAGGGCCAUGCC | 21.3 nM | 26.1 nM | – | –
5 | AUGUACCUAGGAUAUACAUGAGGAUCACCCAUGUUAACUUUGCAAUCAAGUUAAUAUUGUAGAAGGAGGUGAAA | 61.5 nM | 107 nM | – | –
6 | GGAAACUACGAGAAGGACAUGUGGUCCUUCAGUUACAUGAGGAUCACCCAUGUAGGAUAUCGUAGUUUCAGGAUCGUGAGAUCU | 35.4 nM | 13.7 nM | – | –
7 | GAUAGGCGAGGAUAUACAUGAGGAUCACCCAUGUAAGUAAGCCUGGCUGAAACUGAAUGUAGAAGGCGCACAUU | 18.4 nM | 45.1 nM | – | –
8 | GAUAGGACAGAGAAGGACGUAGCUAGAGAUACUAGCAUAAAGUCCUCAACAUGAGGAUCACCCAUGUAGGAUAUCUGUCCUAUC | 6.39 nM | 7.13 nM | – | –
9 | GGAUCGAGUGUGAGGAUAUGCAGGUCCUUGGAUCUGCAGAAGGCACAUGAGGAUCACCCAUGUGGAAACGGUCC | 64.2 nM | 567 nM | – | –
10 | CUUAGACAUGAGGAUCACCCAUGUGAGGAUAUGAUGCGAAUAAAGAAAGAAGAAAGCAUCAGAAGGCACAUAUG | 115 nM | 349 nM | – | –
11 | CUAUUGCUAACAGGAUAUAUGAGUCCUACAUGAGGAUCACCCAUGUAGGUGAUCAGCCGUGAUUAGUAGAAGGGUUAGCAAUAG | – | – | 12.2 nM | 6.91 nM
12 | UUAUUUUUUGAGGAUAUGCGACGUUUUUUCGUCGUAGAAGGCGAUACAUGAGGAUCACCCAUGUUUAUGGGCAU | 89.7 nM | 157 nM | – | –
13 | GUCGGAAACGACAAAAGUACCCGAGCAGAAGGGUGAAAACAUGAGGAUCACCCAUGUAAAUAAUCACAGGAUAUGCUCGGGUAC | – | – | 6.09 nM | 4.43 nM
14 | AGUUGGCGAGGAUAUACAUGAGGAUCACCCAUGUGAAUAAUAAUAGUGAGGAAGAAAAGUAGAAGGCGCUGACA | 49.7 nM | 237 nM | – | –
15 | UGUCGGAGCAGAGGAUAUUACAUGAGGAUCACCCAUGUAAUAAAUGGAAGCUGGAAACAGCAAUGUAAGAAGGCUGCUCCGACA | 17.4 nM | 47.9 nM | – | –
16 | UGAAACUACGAGAAGGACAUGUGGUCCUUCAGUUACAUGAGGAUCACCCAUGUAGGAUAUCGUAGUUUCAGGAUCGUGAGAUCU | 38.5 nM | 12.7 nM | – | –
17 | AAAAAGGCAGGAUAUACAUGAGGAUCACCCAUGUAAAGAAAGAAAGAGGUGAAAGAAAGUAGAAGGGCCAAAAA | 160 nM | 179 nM | – | –
18 | GACUAGGCAGGAUAUACAUGAGGAUCACCCAUGUGUCUGCGUUGGGCACGUGAACACCGUAGAAGGGCCUUGAC | 15.8 nM | 35 nM | – | –
19 | ACAUGAGGAUCACCCAUGUUAUCAGGGACUUCAAUUAUUUGUAGAAGGCUGUUUUCUUGUUAGUCAGAGGAUAUACAAUUAAAU | 12.7 nM | 14.2 nM | – | –
20 | AUUUUAUAAUAGAAGGAGGACUUCAUGAGGAUCACCCAUGUGUUAGUACCUAGGAUAUGUAAUAACAUGAGGAUCACCCAUGUC | – | – | 49.5 nM | 40.3 nM
21 | AGCUGUGGCCGAGGAUAUCUAACAAUCCCAACCGAAAUAUAAUCGGACAUGAGGAUCACCCAUGUAGAGAAGGCGGUCUCAGCA | 208 nM | 329 nM | – | –
22 | GCGAAUAUGGGUUAGGAUAUGCGCGCAUGUACAUGAGGAUCACCCAUGUUUACGGGCGCCUUUGAGCAGAAGGAGCUAAUCAACGC | – | – | 36.5 nM | 27.6 nM
23 | AUACUGAGCGUAAAUUACCUUAACAUGAGGAUCACCCAUGUGGAGGAUAUUGACCUAGCAAAGCUCGAGAAGGCCACUGGGAUG | 17.5 nM | 18.1 nM | – | –
24 | CAGAUCGGCGCAGGAUAUGUCGACAUGAGGAUCACCCAUGUAAACCUUGUCUGGUCCGGUGUGUGACAGAAGGGUGUCGGCCAU | 31.5 nM | 30.9 nM | – | –

Row | Sequence | apparent Kd [1] | apparent Kd [2] | apparent Kd [3] | apparent Kd [4]
25 | GCGUGGAAUACAGGAUAUGUUGUACAAUAAUCUUUGAGGCAUUGAGAUAAAACAGAAGGGUAAACAUGAGGAUCACCCAUGUAA | 24.7 nM | 19.6 nM | – | –
26 | GGAGCUCACAUCUACAUGAGGAUCACCCAUGUCAAAAGACAUGAGGAUAUGCAUCCUAAUUGGAUGCAGAAGGCAUGGAGCUCC | – | – | 946 nM | 57.4 nM
27 | AAUCCACAUGAGGAUCACCCAUGUGAGGAUAUGAUACUAUGUACUUCGGUACAUAGUAUCAGAAGGCACGGAUC | 33.2 nM | 50.4 nM | – | –
28 | UAUGGUAAAGUCAGGAUAUACGUACAUAAUUCUAGGUAGAAGGGACAUGAGGAUCACCCAUGUAUGGUAGUGUU | 73 nM | 84 nM | – | –
29 | AACAUGCUUGGGUAACCUGGCACAUGAGGAUCACCCAUGUGACAGGAUAUCGACGUAGAUGGCGACGAGAAGGGUCCGAUGGGU | 7.13 nM | 10.8 nM | – | –
30 | AUGCUUAUCGAAGGAUAUGGUUACAUGAGGAUCACCCAUGUUAUGCUUGGUUACUUGUUUAGUUUCCAGAAGGUCGAUUAGUUG | 71 nM | 172 nM | – | –
31 | AGAAAACAUGAGGAUCACCCAUGUCAGGAUAUCUCCAAGGCUUAACAUCCAGCCCUGCAGAGAAGGGACGGGUG | 87.9 nM | 225 nM | – | –
32 | AUGGUACAUGAGGAUCACCCAUGUUAGGAUAUCGCGUGAUCUAAAACUAAGAGACACACGAGAAGGGACGACAU | 176 nM | 104 nM | – | –
33 | GGGCUCGGAGGAUAUACAAUUCUGGGCUGAAAGGCUCGGGUACAUGAGGAUCACCCAUGUAGAAGGUCGGGUCU | 15.9 nM | 15.9 nM | – | –
34 | GCCUCAUAGUAGAAGGGACUUAUACAGUAAUGUUUUUAGUGUAAAUAACAUGAGGAUCACCCAUGUCAGGAUAUACUAAGAGGC | 9.24 nM | 12.1 nM | – | –
35 | GUAGUUAGUAAAGGAUAUUAGUGUGUGUAAUAUUGAGAAGGUUACAUGAGGAUCACCCAUGUGAUCAAUCACUGUUAAGGUUGC | 6.6 nM | 6.42 nM | – | –
36 | CUUUUGUGAGGAUAUUAGUAGUAAAUAAAUAAAAUUACUACUUAGAAGGCACAUGAGGAUCACCCAUGUUCCUC | 26.9 nM | 219 nM | – | –
37 | AGUGUGUGGCAGGAUAUUCUGAUCGUGAGUCGGGAAGAAGGGUCUACAUGAGGAUCACCCAUGUGAGCGGUUGA | 248 nM | 432 nM | – | –
38 | UGGGACGUCGUAGGAUAUGUAGGAUAUUCCUACAUGAGGAUCACCCAUGUUGACAUGGAAGAAGGACAGAAGGACGAUGUCCAU | – | – | 211 nM | 4.78 nM
39 | UUUGCAUUCCGAGGAUAUUCAUUUAAUGACUUCACAUGAGGAUCACCCAUGUGGCGAUAGCCUAGGGAGAAGGCGGUUUGCUUU | – | – | 24.4 nM | 19.6 nM
40 | UUAUGUUUUGUAGGAUAUCAUUAGUUAUGUAUUUUAAUUGAAAUUUAGAUAUGAGAAGGACAUUUACAUGAGGAUCACCCAUGU | 17.4 nM | 11.1 nM | – | –
41 | AAUCGGGAGCAGAAGGCAUGUAAUAAAACAUGAGGAUCACCCAUGUAGUUAAGGCGAAAGCCGCAUGAGGAUAUGCUCCCGUAA | – | – | 5.39 nM | 4.99 nM
42 | CAUUAACUACAAUUACAUGAGGAUCACCCAUGUUUUGGGAUGCAGGAUAUGUGGUAUAUUAAUUAACAGAAGGGCAAUAAUUUU | – | – | 41.5 nM | 36.7 nM
43 | GAUUUAGAGCAGGAUAUCAUAGAAUUGUAUGAAUGAGAAGGGCUCACAUGAGGAUCACCCAUGUGGUCCUAGAU | 21.7 nM | 132 nM | – | –
44 | GGCCGGAAUGUAGGAUAUGGAUAUUUAAAUAUACCAGAAGGACAUGAGGAUCACCCAUGUAUAAUAAUUAACAAACUUAGAUCC | 32.7 nM | 121 nM | – | –
45 | UGUUCUAUGUAGAAGGCCCAUAUCUGUACUUAGGGAGGAUAUACAUGAGGAUCACCCAUGUGUAGAGCUGGUGGACUGGUCAGC | 16.5 nM | 37.2 nM | – | –
46 | AGUCUGCGAGGAUAUACAUGAGGAUCACCCAUGUGCGAGAUACUAGUGAGGUCGAUUGGUAGAAGGCGCGGACA | 111 nM | 66.1 nM | – | –
47 | GGACGUCACAUUAACAUGAGGAUCACCCAUGUCAAAAGACAUGAGGAUAUGCAUCCUAAUUGGAUGCAGAAGGCAUGGACGUCC | – | – | 449 nM | 35 nM
48 | AAAAAACAUGAGGAUCACCCAUGUAAUAAAACGUCAGGAUAUUGAUUUUAUUAUUUAUUGCAAGAAGGGACAAAAA | – | – | 56.5 nM | 24 nM
